Data set [1] has as its system Plasmodium berghei. In words: Antiplasmodial activity against Plasmodium berghei infected in mice (Mus musculus) at 5 mg/kg, perorally administered 1 day post infection for 3 days. Format: functional. The following applies: route oral.
Data set [2] has as its system Plasmodium berghei. The experiment in a line: Antiplasmodial activity against Plasmodium berghei NK65 infected in Swiss Webster mice (Mus musculus) assessed as average parasitaemia at 50 mg/kg, perorally administered 1 day after infection measured after 14 days post infection. Format: functional. The following applies: route oral. The method, boiled down:
(§1)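 Male Swiss Webster mice (18-20 g, ≥5/group) inoculated i.p. with 2×10^7 P. berghei NK-65 parasitized RBC, given a single oral dose (100 μl, SSV or dilute HCl vehicle); parasitemia by Giemsa-stained tail blood smears days 5–28; activity as % decrease versus untreated controls on day 5.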

In data set [3] the test system is Plasmodium berghei. The experiment in a line: Antiplasmodial activity against Plasmodium berghei NK65 infected in Swiss Webster mice (Mus musculus) assessed as parasitaemia cure at 5 mg/kg, perorally administered 1 day after infection for 3 days measured after 28 days post infection. The following applies: route oral. Format: functional.
The subject of data set [4] is Plasmodium berghei. The experiment in a line: Antiplasmodial activity against Plasmodium berghei NK65 infected in Swiss Webster mice (Mus musculus) assessed as average parasitaemia at 50 mg/kg, perorally administered as single dose measured after 5 days of inoculation. Format: functional. The following applies: NK65, 120 h, route oral. The method, boiled down: as §1

Data set [5] has as its system Plasmodium berghei. In words: Antiplasmodial activity against Plasmodium berghei NK65 infected in Swiss Webster mice (Mus musculus) assessed as average parasitaemia at 10 mg/kg, perorally administered 1 day after infection for 3 days measured after 14 days post infection. The following applies: route oral. Format: functional.
Data set [6] concerns Plasmodium berghei. In words: Antiplasmodial activity against Plasmodium berghei NK65 infected in Swiss Webster mice (Mus musculus) assessed as average parasitaemia at 3.3 mg/kg, perorally administered 1 day after infection for 3 days measured after 21 days post infection. Format: functional. The following applies: route oral. The method, boiled down:
(§2)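 Male Swiss Webster mice (18-20 g, ≥5/group) inoculated i.p. with 2×10^7 P. berghei NK-65 parasitized RBC; oral dosing (100 μl, SSV or dilute HCl vehicle) once daily for 3 days from day 1; Giemsa-stained tail blood smears days 5–28; inhibition is % decrease versus untreated controls on day 5.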

Data set [7] relates to HeLa. The experiment in a line: Cell cycle arrest in human HeLa cells assessed as decrease in G2/M phase accumulation at 3 uM after 24 hrs by FACS analysis. Format: functional. Also noted: scale not given: the % may be the effect or the level left. In general terms: A flow cytometer gives signals particle by particle.
Data set [8] relates to Plasmodium berghei. In words: Antiplasmodial activity against Plasmodium berghei NK65 infected in Swiss Webster mice (Mus musculus) assessed as average parasitaemia at 50 mg/kg, perorally administered 1 day after infection measured after 7 days post infection. Format: functional. The settings on record: route oral. The method, boiled down:
as §1

Data set [9] concerns Plasmodium berghei. The experiment in a line: Antiplasmodial activity against Plasmodium berghei NK65 infected in Swiss Webster mice (Mus musculus) assessed as parasitaemia cure at 1.1 mg/kg, perorally administered 1 day after infection for 3 days measured after 28 days post infection. Format: functional. The following applies: route oral. The method, boiled down:
(§3)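 Male Swiss Webster mice (18-20 g), at least 5 per group, inoculated i.p. with 2×10^7 P. berghei NK-65-parasitized red cells from a donor mouse. Oral dosing (100 μl, in SSV or 0.01 M HCl dilutions) from day one post-infection on a 3-day schedule (modified Peters test). Giemsa-stained tail-blood smears read from day 5 to day 28. Cure means no parasitemia through day 28.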

The species named for data set [10] is Mus musculus. The experiment in a line: Toxicity in Plasmodium berghei NK65 infected Swiss Webster mice (Mus musculus) assessed as weight loss until day 5 of post infection. Format: organism-based. The following applies: in vivo.
In data set [11] the test system is Plasmodium berghei. In words: Antiplasmodial activity against Plasmodium berghei NK65 infected in Swiss Webster mice (Mus musculus) assessed as average parasitaemia at 10 mg/kg, perorally administered 1 day after infection for 3 days measured after 21 days post infection. Format: functional. The following applies: route oral.
The test system of data set [12] is Plasmodium berghei. In words: Antiplasmodial activity against Plasmodium berghei NK65 infected in Swiss Webster mice (Mus musculus) assessed as average parasitaemia at 3.3 mg/kg, perorally administered 1 day after infection for 3 days measured after 14 days post infection. Format: functional. The settings on record: route oral. The method, boiled down:
as §2

Data set [13] has as its system Plasmodium berghei. In words: Antiplasmodial activity against Plasmodium berghei NK65 infected in Swiss Webster mice (Mus musculus) assessed as survivability at 3.3 mg/kg, perorally administered 1 day after infection for 3 days measured after 28 days post infection. The settings on record: route oral. Format: functional. The method, boiled down:
as §3

Data set [14] relates to Plasmodium berghei. The experiment in a line: Antiplasmodial activity against Plasmodium berghei NK65 infected in Swiss Webster mice (Mus musculus) assessed as parasitaemia cure at 50 mg/kg, perorally administered 1 day after infection measured after 28 days post infection. Format: functional. The settings on record: route oral. The method, boiled down:
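P. berghei NK-65 infection in male Swiss Webster mice (18-20 g; 2×10^7 parasitized erythrocytes i.p.; ≥5 per group). A single oral dose of 100 μl, diluted in SSV or 0.01 M HCl, then observation for toxicity signs and body weight. Parasitemia read from Giemsa-stained tail smears from day 5 through day 28. Mice free of parasitemia through day 28 counted as cured.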

A short description of data set [15]: Antineuroinflammatory activity in LPS-stimulated rat neonatal microglia assessed as inhibition of PMA-induced TXB2 production preincubated 15 mins prior to PMA challenge measured after 70 mins. Format: functional, cell-based.
Data set [16] relates to Mus musculus. The experiment in a line: Toxicity in Plasmodium berghei NK65 infected Swiss Webster mice (Mus musculus) at 3 mg/kg, intraperitoneally administered as 10 doses measured after 3 days of inoculation. Set-up: dose 3 mg/kg, route intraperitoneal. The settings on record: in vivo, ip, 72 h. Format: organism-based. The method, boiled down:
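Male Swiss Webster mice (18-20 g), 5 per group, were inoculated i.p. with 2×10^7 P. berghei NK-65 parasitized red cells. Compound was given i.p. at 10×3 mg/kg, with a vehicle-control group. Day of death, mean survival time and cure were recorded. Parasitemia was read on Giemsa-stained tail-blood smears (days 5, 7), with suppression relative to the control mean. Cure meant no parasitemia through day 28.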

For data set [17], the system named is Plasmodium berghei. The experiment in a line: Antiplasmodial activity against Plasmodium berghei NK65 infected in Swiss Webster mice (Mus musculus) assessed as average parasitaemia at 5 mg/kg, perorally administered 1 day after infection for 3 days measured after 14 days post infection. Format: functional. The settings on record: route oral.
The test system of data set [18] is Plasmodium berghei. In words: Antiplasmodial activity in Plasmodium berghei NK65 infected in Swiss Webster mice (Mus musculus) assessed as survivability at 1.1 mg/kg, perorally administered 1 day after infection for 3 days measured after 28 days post infection. Format: functional. The settings on record: route oral. The method, boiled down:
as §3

Data set [19] concerns HeLa. The experiment in a line: Cell cycle arrest in human HeLa cells assessed as decrease in G2/M phase accumulation at 20 uM after 24 hrs by FACS analysis. Also noted: scale not given: the % may be the effect or the level left. Format: functional.
The test system of data set [20] is Plasmodium berghei. The experiment in a line: Antiplasmodial activity against Plasmodium berghei NK65 infected in Swiss Webster mice (Mus musculus) assessed as average parasitaemia at 200 mg/kg, perorally administered 1 day after infection measured after 14 days post infection. Format: functional. The settings on record: Plasmodium berghei, NK65, route oral. The method, boiled down: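 Male Swiss Webster mice (18-20 g), at least 5 per group, were inoculated ip with 2×10^7 P. berghei NK-65-parasitized red cells from a donor mouse and given a single oral dose (100 μl). Stock was made in SSV or 0.1 M HCl and diluted in SSV or 0.01 M HCl. Parasitemia was read from Giemsa-stained tail blood smears from day 5 to day 28. Cure meant no parasitemia through day 28.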

Another data set has as its system Vero. The experiment in a line: Cytotoxicity against african green monkey Vero cells after 48 hrs by neutral red assay. The following applies: chlorocebus sabaeus. Format: cell-based. The method, boiled down: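 Vero cells seeded at 25,000/well and grown 24 h, then exposed to serially diluted samples for 48 h. Viable cells measured by neutral red assay, with doxorubicin as positive control. IC50 taken from dose-response curves.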

For data set [21], the system named is Plasmodium berghei. In words: Antiplasmodial activity against Plasmodium berghei infected in mice (Mus musculus) at 10 mg/kg, perorally administered 1 day post infection for 3 days. Format: functional. The settings on record: route oral.
Data set [22] has as its system HeLa. The experiment in a line: Cytotoxicity against human HeLa cells after 48 hrs by trypan blue exclusion assay. Format: functional.
Data set [23] relates to Plasmodium berghei. The experiment in a line: Antiplasmodial activity against Plasmodium berghei NK65 infected in Swiss Webster mice (Mus musculus) assessed as average parasitaemia at 1.1 mg/kg, perorally administered 1 day after infection for 3 days measured after 10 days post infection. Format: functional. The settings on record: route oral.

In brackets after ≈: the same amount, converted by molar mass.

Turning to `O[C@]12C=C(c3nccc4c3[nH]c3ccccc34)[C@@H]3CCN(CCCC/C=C\CC1)C[C@@]31C[C@@H]3/C=C\CCCCN3[C@H]12` [MANZAMINE A], the Activity is 24.3 days in the data set with Plasmodium berghei [1]; 13% in the data set with HeLa [7]; “Toxic” in the data set listed under Mus musculus [10]; “Non-toxic” in the data set on Mus musculus [16]; 11.8% with HeLa [19]; 14.3 days in the data set on Plasmodium berghei [21]. The same molecule yielded an Activity with HeLa [22] of 2 µg/mL. In addition, the inhibition in vivo at 50 mg/kg with Plasmodium berghei [2] amounted to 1%; in the data set with Plasmodium berghei [4], 0%; in the data set with Plasmodium berghei [8], 0%; in the data set with Plasmodium berghei [14], 60%. Besides, the inhibition in vivo at 5 mg/kg in the data set on Plasmodium berghei [3] worked out at 0%; in the data set on Plasmodium berghei [17], 13.5%. In addition, the inhibition in vivo at 10 mg/kg in the data set with Plasmodium berghei [5] was 0.9%; in the data set on Plasmodium berghei [11], 1.9%. Further, the inhibition in vivo at 3.3 mg/kg in the data set on Plasmodium berghei [6] was 21.6%; in the data set with Plasmodium berghei [12] it was 11.9%; in the data set on Plasmodium berghei [13], 100%. The inhibition in vivo at 1.1 mg/kg with Plasmodium berghei [9] was determined as 0%; in the data set with Plasmodium berghei [18] it was 50%; in the data set with Plasmodium berghei [23], 11.5%. Moreover, the IC50 in [15] was less than 100 nM; in the data set with Vero, 0.2 µg/mL (≈ 0.364 µM). In the data set with Plasmodium berghei [20], the inhibition in vivo at 200 mg/kg came to 0%.

Broadly, the inhibition in vivo is the percentage by which the read-out fell short of the control. The IC50 is the concentration needed to halve the response being measured.

For the origin of these results see ChEMBL document CHEMBL1157729, “Structure-activity relationship and mechanism of action studies of manzamine analogues for the control of neuroinflammation and cerebral infections” (J Med Chem, 2010).
